Laboratory results as given in ChEMBL document CHEMBL4219134, “Xanthone derivatives as phosphoglycerate mutase 1 inhibitors: Design, synthesis, and biological evaluation” (Bioorg Med Chem, 2018).

Assays:
Homo sapiens [1] = species: Homo sapiens; experiment: Inhibition of enolase (unknown origin) at 5 uM using 2-PG relative to control
Outline: (§1)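 PGAM1 omitted to test the downstream coupling enzymes. Compound (0.5 mM stock) preincubated 2 min at room temperature in 50 mM Tris pH 8.0. OD340 decrease read; inhibition ratio at 5 µM.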

[2] = target: T1, Phosphoglycerate mutase 1 (Homo sapiens, UniProt P18669); experiment: Inhibition of recombinant PGAM1 (unknown origin) using 3-PG as substrate preincubated for 2 mins followed by substrate addition
Outline: (§2)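 Recombinant PGAM1 plus compound (DMSO) in 50 mM Tris pH 8.0, preincubated 2 min at room temperature. Started with 3PG (200 mM stock); NADH oxidation read as OD340 decrease. IC50 from triplicates, mean ± sd.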
Target sequence in this assay (P18669 whole entry): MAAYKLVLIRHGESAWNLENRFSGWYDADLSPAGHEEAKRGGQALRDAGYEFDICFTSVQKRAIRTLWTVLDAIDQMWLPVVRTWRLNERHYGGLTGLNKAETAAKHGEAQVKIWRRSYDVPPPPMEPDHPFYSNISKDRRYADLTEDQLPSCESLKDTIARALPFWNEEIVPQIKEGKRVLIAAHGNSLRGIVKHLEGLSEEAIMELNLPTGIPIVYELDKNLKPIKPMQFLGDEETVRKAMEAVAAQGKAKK

Homo sapiens [3] = species: Homo sapiens; experiment: Inhibition of pyruvate kinase (unknown origin) at 5 uM using 2-PG relative to control; outline: as §1
PANC-1 = experiment: Antiproliferative activity against human PANC1 cells after 72 hrs by MTT assay; assay type: functional, cell-based; conditions: PANC-1, 72 h
Outline: (§3)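 MTT assay: 2 × 10^3 cells per well, cultured 24 h at 37 °C. Compound then added for 72 h at 37 °C, followed by 0.5 mg mL-1 MTT for 4 h. Formazan dissolved in DMSO and absorbance read at 570 nm. IC50 from triplicate experiments, mean ± sd.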

MCF7 = experiment: Antiproliferative activity against human MCF7 cells after 72 hrs by MTT assay; assay type: functional, cell-based; conditions: MCF7, 72 h; outline: as §3
NCI-H1299 = experiment: Antiproliferative activity against human H1299 cells after 72 hrs by MTT assay; assay type: functional, cell-based; conditions: NCI-H1299, 72 h; outline: as §3
[4] = target: L-lactate dehydrogenase (Homo sapiens) (UniProt V9HWB9); experiment: Inhibition of LDH (unknown origin) at 5 uM using 2-PG relative to control; outline: as §1
[5] = target: T1, Phosphoglycerate mutase 1; experiment: Inhibition of recombinant PGAM1 (unknown origin) at 20 uM using 3-PG as substrate preincubated for 2 mins followed by substrate addition relative to control
Outline: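 Same coupled PGAM1 assay: recombinant enzyme preincubated 2 min at room temperature with compound in 50 mM Tris pH 8.0. Enolase/PK/LDH mix with ADP, MgCl2, KCl and NADH added, then 3PG (200 mM stock) to start. OD340 decrease measured; inhibition ratio recorded at 20 µM.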
Target sequence in this assay (P18669 2-254 limits assumed): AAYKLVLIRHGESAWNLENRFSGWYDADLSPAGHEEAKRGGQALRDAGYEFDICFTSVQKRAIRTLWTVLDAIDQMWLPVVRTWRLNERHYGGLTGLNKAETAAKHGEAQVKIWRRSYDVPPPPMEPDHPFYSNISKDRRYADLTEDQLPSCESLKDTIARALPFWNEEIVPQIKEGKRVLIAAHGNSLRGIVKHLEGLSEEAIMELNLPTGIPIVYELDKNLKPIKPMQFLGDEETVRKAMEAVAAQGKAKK

[6] = target: T1, Phosphoglycerate mutase 1; experiment: Binding affinity to PGAM1 (unknown origin) assessed as change in melting temperature by SYPRO Orange-dye based fluorescence thermal shift assay
Outline: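 PGAM1 protein at 200 µg/ml with compound at 12.5 to 50 µM in 20 mM Tris-HCl, 100 mM NaCl, pH 7.4. Melting monitored by SYPRO orange fluorescence at 610 nm; Tm shift recorded.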
Target sequence in this assay (P18669 2-254 limits assumed): as above

[7] = target: T1, Phosphoglycerate mutase 1; experiment: Inhibition of PGAM1 (unknown origin); outline: as §2
Target sequence in this assay (P18669 whole entry): as the sequence (P18669 whole entry) above

Row | Structure (SMILES) | inhibition (Homo sapiens [1]) | IC50 [2] | inhibition (Homo sapiens [3]) | IC50 (PANC-1) | IC50 (MCF7) | IC50 (NCI-H1299) | inhibition [4] | inhibition [5] | Activity [6] | IC50 [7]
1 | O=c1c2c(O)cccc2oc2cc(NS(=O)(=O)c3ccc(-c4ccccc4)cc3)c(O)c(O)c12 | 8% | 1.2 µM | 8% | > 200 µM | 44.9 µM | 12.9 µM | 8% |  |  | 
2 | COc1c(NS(=O)(=O)c2ccc(Br)cc2)cc2oc3cccc(OC)c3c(=O)c2c1O |  | > 20 µM |  |  |  |  |  | < 10% |  | 
3 | CC(C)(C)c1ccc(S(=O)(=O)Nc2cc3oc4cccc(O)c4c(=O)c3c(O)c2O)cc1 | 1% | 2.6 µM | 1% | > 200 µM | 13.4 µM | 10.7 µM | 1% |  |  | 
4 | O=c1c2c(O)cccc2oc2cc(NS(=O)(=O)c3ccc(I)cc3)c(O)c(O)c12 | 11% | 1.9 µM | 11% | 34.5 µM | 13.5 µM | 24.3 µM | 11% |  |  | 
5 | O=c1c2c(O)cccc2oc2cc(NS(=O)(=O)c3cccc4ccccc34)c(O)c(O)c12 | 7% | 1.7 µM | 7% | 101 µM | 27.3 µM | 23.2 µM | 7% |  |  | 
6 | COc1c(NS(=O)(=O)c2cccc3ccccc23)cc2oc3cccc(OC)c3c(=O)c2c1O |  | > 20 µM |  |  |  |  |  | < 10% |  | 
7 | COc1c(NS(=O)(=O)c2cccc(C#N)c2)cc2oc3cccc(OC)c3c(=O)c2c1O |  | > 20 µM |  |  |  |  |  | < 10% |  | 
8 | O=c1c2c(O)cccc2oc2cc(NS(=O)(=O)c3ccc(Cl)cc3)c(O)c(O)c12 | 15% | 3.6 µM | 15% | 91.4 µM | 15.5 µM | 10.2 µM | 15% |  |  | 
9 | O=c1c2c(O)cccc2oc2cc(NS(=O)(=O)c3ccc(C4CCCCC4)cc3)c(O)c(O)c12 | 9% | 0.5 µM | 9% | 35.3 µM | 26.6 µM | 10.7 µM | 9% |  | Dose-dependent effect | 
10 | O=c1c2c(O)cccc2oc2cc(NS(=O)(=O)c3ccc(C(F)(F)F)cc3)c(O)c(O)c12 | -1% | 3.5 µM | -1% | 58.5 µM | 30.2 µM | 10.3 µM | -1% |  |  | 
11 | Cc1ccc(S(=O)(=O)Nc2cc3oc4cccc(O)c4c(=O)c3c(O)c2O)cc1 | 2% | 7.2 µM | 2% | 20.7 µM | 44.9 µM | 13.2 µM | 2% |  |  | 
12 | O=c1c2c(O)cccc2oc2cc(NS(=O)(=O)c3ccc(N4CCCCC4)cc3)c(O)c(O)c12 | 5% | 1 µM | 5% | > 200 µM | 47.6 µM | 8.1 µM | 5% |  |  | 
13 | O=c1c2c(O)cccc2oc2cc(NS(=O)(=O)Cc3ccccc3)c(O)c(O)c12 | 12% | 1.9 µM | 12% | > 200 µM | > 200 µM | 62.9 µM | 12% |  |  | 
14 | N#Cc1cccc(S(=O)(=O)Nc2cc3oc4cccc(O)c4c(=O)c3c(O)c2O)c1 | 13% | 2.1 µM | 13% | > 200 µM | 18.4 µM | 53 µM | 13% |  |  | 
15 | O=c1c2c(O)cccc2oc2cc(NS(=O)(=O)c3cccc(OC(F)(F)F)c3)c(O)c(O)c12 | 12% | 5.8 µM | 12% | 116 µM | 20.5 µM | 13.9 µM | 12% |  |  | 
16 | COc1c(NS(=O)(=O)c2ccc(F)cc2)cc2oc3cccc(OC)c3c(=O)c2c1O |  | > 20 µM |  |  |  |  |  | < 10% |  | 
17 | O=C1c2ccccc2C(=O)c2c1cc(S(=O)(=O)O)c(O)c2O [ALIZARIN RED] |  |  |  |  |  |  |  |  |  | 2.3 µM
18 | COc1c(NS(=O)(=O)c2ccc(Cl)cc2)cc2oc3cccc(OC)c3c(=O)c2c1O |  | > 20 µM |  |  |  |  |  | < 10% |  | 

Row | Structure (SMILES) | inhibition (Homo sapiens [1]) | IC50 [2] | inhibition (Homo sapiens [3]) | IC50 (PANC-1) | IC50 (MCF7) | IC50 (NCI-H1299) | inhibition [4] | inhibition [5] | Activity [6] | IC50 [7]
19 | COc1c(NS(=O)(=O)c2ccc(I)cc2)cc2oc3cccc(OC)c3c(=O)c2c1O |  | > 20 µM |  |  |  |  |  | < 10% |  | 
20 | COc1c(NS(=O)(=O)c2ccc(C)cc2)cc2oc3cccc(OC)c3c(=O)c2c1O |  | > 20 µM |  |  |  |  |  | < 10% |  | 
21 | N#Cc1ccc(S(=O)(=O)Nc2cc3oc4cccc(O)c4c(=O)c3c(O)c2O)cc1 | 10% | 4.2 µM | 10% | > 200 µM | 40.1 µM | > 40 µM | 10% |  |  | 
22 | COc1c(NS(=O)(=O)c2cc(C(F)(F)F)ccc2C(F)(F)F)cc2oc3cccc(OC)c3c(=O)c2c1O |  | > 20 µM |  |  |  |  |  | < 10% |  | 
23 | O=c1c2c(O)cccc2oc2cc(NS(=O)(=O)c3ccc4ccccc4c3)c(O)c(O)c12 | 9% | 1.6 µM | 9% | > 200 µM | 43.3 µM | 22.6 µM | 9% |  |  | 
24 | COc1c(NS(=O)(=O)c2ccc3ccccc3c2)cc2oc3cccc(OC)c3c(=O)c2c1O |  | > 20 µM |  |  |  |  |  | < 10% |  | 
25 | COc1c(NS(=O)(=O)c2ccc(C(C)(C)C)cc2)cc2oc3cccc(OC)c3c(=O)c2c1O |  | > 20 µM |  |  |  |  |  | < 10% |  | 
26 | COc1c(NS(=O)(=O)c2ccc(N3CCCC3)cc2)cc2oc3cccc(OC)c3c(=O)c2c1O |  | > 20 µM |  |  |  |  |  | < 10% |  | 
27 | COc1c(NS(=O)(=O)c2ccc(N3CCCCC3)cc2)cc2oc3cccc(OC)c3c(=O)c2c1O |  | > 20 µM |  |  |  |  |  | < 10% |  | 
28 | COc1c(NS(=O)(=O)c2ccc(C(F)(F)F)cc2)cc2oc3cccc(OC)c3c(=O)c2c1O |  | > 20 µM |  |  |  |  |  | < 10% |  | 
29 | COc1c(NS(=O)(=O)c2ccc(-c3ccccc3)cc2)cc2oc3cccc(OC)c3c(=O)c2c1O |  | > 20 µM |  |  |  |  |  | < 10% |  | 
30 | COc1c(NS(=O)(=O)c2cccc(OC(F)(F)F)c2)cc2oc3cccc(OC)c3c(=O)c2c1O |  | > 20 µM |  |  |  |  |  | < 10% |  | 
31 | COc1c(NS(=O)(=O)c2ccc(C#N)cc2)cc2oc3cccc(OC)c3c(=O)c2c1O |  | > 20 µM |  |  |  |  |  | < 10% |  | 
32 | COc1c(NS(=O)(=O)c2ccc(C3CCCCC3)cc2)cc2oc3cccc(OC)c3c(=O)c2c1O |  | > 20 µM |  |  |  |  |  | < 10% |  | 
33 | O=c1c2c(O)cccc2oc2cc(NS(=O)(=O)c3ccc(F)cc3)c(O)c(O)c12 | 1% | 5.5 µM | 1% | > 200 µM | 20.8 µM | 21.9 µM | 1% |  |  | 
34 | COc1c(NS(=O)(=O)Cc2ccccc2)cc2oc3cccc(OC)c3c(=O)c2c1O |  | > 20 µM |  |  |  |  |  | < 10% |  | 
35 | COc1c(NS(=O)(=O)c2ccccc2)cc2oc3cccc(OC)c3c(=O)c2c1O |  | > 20 µM |  |  |  |  |  | < 10% |  | 
